# Experimental data: ChEMBL document CHEMBL1137382, “Synthesis and structure-activity relationships of carbazole sulfonamides as a novel class of antimitotic agents against solid tumors” (J Med Chem, 2006)
# Active and inactive are the calls of the source. The rule behind the calls is not given here.
# Tests used:
# [1] = system: CEM (human); test: Antiproliferative activity against human CEM cells after 72 hrs
# [2] = system: DU-145; test: Antiproliferative activity against human DU145 cells after 72 hrs; format: functional, cell-based; details: DU-145, 72 h
# In short: (§1)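 Cells grown in RPMI-1640 with 10% heat-inactivated FCS, penicillin and streptomycin, 5% CO2, 37 °C, used in exponential growth. 5 × 10⁴ cells per well exposed to compound at 0–10 µM for 72 h at 37 °C. IC50 (concentration killing 50% of cells versus untreated controls) determined in duplicate by nonlinear regression.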
# [3] = system: PC-3; test: Antiproliferative activity against human PC3 cells after 72 hrs; format: functional, cell-based; details: PC-3, 72 h
# In short: as §1
# [4] = Antiproliferative activity against human DND1 cells after 72 hrs; format: functional, cell-based; details: DND1, 72 h
# In short: as §1
# [5] = system: MOLT-3; test: Antiproliferative activity against human Molt3 cells after 72 hrs; format: functional, cell-based; details: MOLT-3, 72 h
# In short: as §1
# [6] = system: Bel-7402; test: Antiproliferative activity against human Bel7402 cells after 72 hrs; format: functional, cell-based; details: Bel-7402, 72 h
# In short: as §1
# [7] = system: MCF7; test: Antiproliferative activity against human MCF7 cells after 72 hrs; format: functional, cell-based; details: MCF7, 72 h
# In short: as §1
# [8] = system: MCF7; test: Reduction in tumor volume of human MCF7 cell xenografted in nude mice at 100 mg/kg, ip; format: functional; details: Mus musculus, route intraperitoneal
# In short: (§2)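 Female nude mice carry sc xenografts (MCF-7, 8 × 10⁶ cells, after sc estrogen 0.25 mg/mouse 24 h before; or Bel-7402). At 90–120 mm³, mice were randomised into groups of five. Dosing ip q2d for 5–6 weeks, 100 mg/kg for MCF-7 and 60 mg/kg for Bel-7402, with a solvent control. Tumor volume from caliper width and length, mean of n = 5.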
# [9] = system: DMS-79; test: Antiproliferative activity against human DMS79 cells after 72 hrs; format: functional, cell-based; details: DMS-79, 72 h
# In short: as §1
# [10] = Toxicity ip dosed mouse; format: organism-based; details: in vivo
# [11] = system: Bel-7402; test: Reduction in tumor volume of human Bel7402 cell xenografted in nude mice at 60 mg/kg, ip; format: functional; details: Mus musculus, Bel-7402, ip, route intraperitoneal
# In short: as §2
# [12] = system: MCF7; test: Cell cycle arrest in MCF7 cells by accumulation at M phase at 0.22 to 1.1 uM after 24 hrs; format: functional, cell-based; details: Homo sapiens
# In short: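 MCF-7 cells exposed at 0.22 µM for up to 24 h. Cells trypsin/EDTA-harvested (1.5 × 10⁶), PBS-washed, RNase-treated (0.5 µg/µL final, 37 °C, 30 min), fixed in ice-cold 70% ethanol ≥12 h at 4 °C, and stained with propidium iodide (0.1 µg/µL final, 4 °C, 60 min). ≥10⁴ events analysed by flow cytometry. Mitotic arrest also scored on Giemsa-stained cytospins by chromosome spreading.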
# [13] = system: MCF7; test: Induction of apoptosis in human MCF7 cell line assessed as increase in P-p53 expression upto 48 hrs; format: functional, cell-based
# In short: (§3)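 MCF-7 cells treated at 0.022–2.2 µM, or at 0.22 µM for 0–48 h. Lysed on ice in Tris/NaCl/NP-40/PMSF/aprotinin buffer and protein measured by Bradford. Blots blocked in 5% milk/TBST and probed with monoclonal antibodies to bcl-2, p53, cdc-2 and cyclin B1, then HRP anti-mouse. Signals detected by ECL on film.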
# [14] = system: MCF7; test: Induction of apoptosis in human MCF7 cell line assessed as increase in cyclin B1 expression upto 48 hrs; format: functional, cell-based
# In short: as §3
# [15] = system: MCF7; test: Induction of apoptosis in human MCF7 cell line assessed as increase in cdc2 expression upto 48 hrs; format: functional, cell-based
# In short: as §3
compound,measurement,setting,value
CCn1c2ccccc2c2cc(S(=O)(=O)Nc3ccc(OC)c(N)c3)ccc21,IC50,[1],2200 nM
COc1cc(OC)c(NS(=O)(=O)c2ccc3c(c2)c2ccccc2n3C)c(OC)c1,IC50,[1],70 nM
CCn1c2ccccc2c2cc(S(=O)(=O)Nc3cc(OC)c(Cl)cc3OC)ccc21,IC50,[2],169 nM
same,IC50,[3],90 nM
same,IC50,[4],90 nM
same,IC50,[5],67 nM
same,IC50,[6],135 nM
same,IC50,[7],67 nM
same,IC50,[1],56 nM
CCn1c2ccccc2c2cc(S(=O)(=O)Nc3cc(OC)c(OC)c(OC)c3)ccc21,inhibition in vivo at 100 mg/kg,[8],75%
same,IC50,[2],603 nM
same,IC50,[3],201 nM
same,IC50,[4],89 nM
same,IC50,[9],1900 nM
same,LD50,[10],> 500 mg/kg
same,inhibition in vivo at 60 mg/kg,[11],55%
same,Activity,[12],Active
same,Activity,[13],Active
same,Activity,[14],Active
same,Activity,[15],Active
same,IC50,[5],20 nM
same,IC50,[6],201 nM
same,IC50,[7],89 nM
same,IC50,[1],56 nM
CCn1c2ccccc2c2cc(NS(=O)(=O)c3ccc(OC)cc3)ccc21,IC50,[1],> 10000 nM
COc1cc(NS(=O)(=O)c2ccc3oc4ccccc4c3c2)cc(OC)c1OC,IC50,[1],> 10000 nM
CCn1c2ccccc2c2cc(S(=O)(=O)Nc3cc(OC)cc(OC)c3)ccc21,IC50,[1],974 nM
COc1ccc(/C=C\c2cc(OC)c(OC)c(OC)c2)cc1O [COMBRETASTATIN A4],IC50,[2],9.3 nM
same,IC50,[3],2.8 nM
same,IC50,[4],2.5 nM
same,IC50,[9],124 nM
same,IC50,[5],9.3 nM
same,IC50,[6],10 nM
same,IC50,[7],12 nM
same,IC50,[1],1.9 nM
CCn1c2ccccc2c2cc(S(=O)(=O)Nc3cc(C(F)(F)F)cc(C(F)(F)F)c3)ccc21,IC50,[1],> 10000 nM
CCn1c2ccccc2c2cc(NS(=O)(=O)c3cccc(OC)c3)ccc21,IC50,[1],789 nM
COc1cc(NS(=O)(=O)c2ccc3[nH]c4ccccc4c3c2)cc(OC)c1OC,IC50,[1],606 nM
CCn1c2ccccc2c2cc(S(=O)(=O)Nc3ccc4c(c3)OCO4)ccc21,IC50,[1],6250 nM
CCn1c2ccccc2c2cc(S(=O)(=O)NCc3cc(OC)c(OC)c(OC)c3)ccc21,IC50,[1],> 10000 nM
CCn1c2ccccc2c2cc(NS(=O)(=O)c3ccc(OC)cc3N)ccc21,IC50,[1],> 10000 nM
CCn1c2ccccc2c2cc(NS(=O)(=O)c3cccc(C#N)c3)ccc21,IC50,[1],1320 nM
COc1cc(NS(=O)(=O)c2ccc3c(c2)c2ccccc2n3C)c(OC)cc1Cl,IC50,[1],46 nM
CCn1c2ccccc2c2cc(S(=O)(=O)Nc3ccc(OC)cc3OC)ccc21,IC50,[2],144 nM
same,IC50,[3],144 nM
same,IC50,[4],120 nM
same,IC50,[5],48 nM
same,IC50,[6],96 nM
same,IC50,[7],48 nM
same,IC50,[1],57 nM
CCn1c2ccccc2c2cc(S(=O)(=O)Nc3ccc(OC)cc3)ccc21,IC50,[1],> 10000 nM
CCn1c2ccccc2c2cc(S(=O)(=O)Nc3ccc(F)cc3)ccc21,IC50,[1],2170 nM
CCn1c2ccccc2c2cc(NS(=O)(=O)c3cc(OC)ccc3OC)ccc21,IC50,[1],603 nM
COc1cc(NS(=O)(=O)c2ccc3c(c2)c2ccccc2n3C)cc(OC)c1OC,IC50,[2],232 nM
same,IC50,[3],116 nM
same,IC50,[4],70 nM
same,IC50,[9],2090 nM
same,IC50,[5],19 nM
same,IC50,[6],116 nM
same,IC50,[7],70 nM
same,IC50,[1],46 nM
CCn1c2ccccc2c2cc(S(=O)(=O)Nc3ccc(OC)c(OC)c3)ccc21,IC50,[1],2440 nM
CCn1c2ccccc2c2cc(S(=O)(=O)Nc3cc(OC)ccc3OC)ccc21,IC50,[2],365 nM
same,IC50,[3],780 nM
same,IC50,[4],195 nM
same,IC50,[5],49 nM
same,IC50,[6],219 nM
same,IC50,[7],98 nM
same,IC50,[1],61 nM
CCn1c2ccccc2c2cc(NS(=O)(=O)c3ccc(OC)cc3[N+](=O)[O-])ccc21,IC50,[1],> 10000 nM
COc1cc([C@@H]2c3cc4c(cc3[C@H](O)[C@H]3COC(=O)[C@H]23)OCO4)cc(OC)c1OC [PODOFILOX],IC50,[2],52 nM
same,IC50,[3],10 nM
same,IC50,[4],12 nM
same,IC50,[9],23 nM
same,IC50,[5],14 nM
same,IC50,[6],9.1 nM
same,IC50,[7],15 nM
same,IC50,[1],7.2 nM
CCn1c2ccccc2c2cc(NS(=O)(=O)c3ccc(OC)c(OC)c3)ccc21,IC50,[1],2650 nM
CCn1c2ccccc2c2cc(S(=O)(=O)Nc3ccc(OC)c(Cl)c3)ccc21,IC50,[1],482 nM
CCn1c2ccccc2c2cc(S(=O)(=O)Nc3cc(Cl)c(OC)cc3OC)ccc21,IC50,[1],67 nM
